pIC50: −log10 of the molar value.
Legend:
[1] = system: OCT4; assay: NCCIT-OCT4 response element-driven luciferase reporter assay; type: cell-based, human; conditions: for induction of OCT4 expression in NCCIT-OCT4 reporter cell line: histone demethylase inhibitors incubated for 48 h
[2] = system: KDM4; assay: KDM4 demethylase activity/inhibition assay; type: biochemical
[3] = system: human primary fibroblasts; assay: OSKM episomal reprogramming, TRA-1-60+ colonies counting; type: cell-based
Outline: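 Human primary fibroblasts, including OSKM-resistant lines and fibroblasts carrying an LTR7-EGFP promoter reporter, transfected with episomal OSKM with or without test compound; OSKM-only fibroblasts serve as comparison. ESC-like colonies stained for TRA-1-60, and reprogramming efficiency taken as the count of TRA-1-60-positive colonies.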

[4] = target: LSD1 (Homo sapiens, UniProt O60341); assay: LSD1 activity/inhibition assay; type: biochemical
[5] = system: methylated H3K4; assay: In vitro H3K4 methylation assay; type: biochemical; conditions: micromolar concentrations
[6] = system: hPSCs; assay: Viability and maintenance of hPSCs after single cell expansion; type: cell-based, human; conditions: 10 μM
[7] = system: NANOG; assay: NCCIT-NANOG response element-driven luciferase reporter assay; type: cell-based, human
[8] = system: KDM5; assay: KDM5 demethylase activity/inhibition assay; type: biochemical
[9] = target: KDM5C (Homo sapiens, UniProt P41229); assay: Demethylase assay on KDM5C immunoprecipitated from cells; type: biochemical
Sequence of KDM5C (P41229 whole entry): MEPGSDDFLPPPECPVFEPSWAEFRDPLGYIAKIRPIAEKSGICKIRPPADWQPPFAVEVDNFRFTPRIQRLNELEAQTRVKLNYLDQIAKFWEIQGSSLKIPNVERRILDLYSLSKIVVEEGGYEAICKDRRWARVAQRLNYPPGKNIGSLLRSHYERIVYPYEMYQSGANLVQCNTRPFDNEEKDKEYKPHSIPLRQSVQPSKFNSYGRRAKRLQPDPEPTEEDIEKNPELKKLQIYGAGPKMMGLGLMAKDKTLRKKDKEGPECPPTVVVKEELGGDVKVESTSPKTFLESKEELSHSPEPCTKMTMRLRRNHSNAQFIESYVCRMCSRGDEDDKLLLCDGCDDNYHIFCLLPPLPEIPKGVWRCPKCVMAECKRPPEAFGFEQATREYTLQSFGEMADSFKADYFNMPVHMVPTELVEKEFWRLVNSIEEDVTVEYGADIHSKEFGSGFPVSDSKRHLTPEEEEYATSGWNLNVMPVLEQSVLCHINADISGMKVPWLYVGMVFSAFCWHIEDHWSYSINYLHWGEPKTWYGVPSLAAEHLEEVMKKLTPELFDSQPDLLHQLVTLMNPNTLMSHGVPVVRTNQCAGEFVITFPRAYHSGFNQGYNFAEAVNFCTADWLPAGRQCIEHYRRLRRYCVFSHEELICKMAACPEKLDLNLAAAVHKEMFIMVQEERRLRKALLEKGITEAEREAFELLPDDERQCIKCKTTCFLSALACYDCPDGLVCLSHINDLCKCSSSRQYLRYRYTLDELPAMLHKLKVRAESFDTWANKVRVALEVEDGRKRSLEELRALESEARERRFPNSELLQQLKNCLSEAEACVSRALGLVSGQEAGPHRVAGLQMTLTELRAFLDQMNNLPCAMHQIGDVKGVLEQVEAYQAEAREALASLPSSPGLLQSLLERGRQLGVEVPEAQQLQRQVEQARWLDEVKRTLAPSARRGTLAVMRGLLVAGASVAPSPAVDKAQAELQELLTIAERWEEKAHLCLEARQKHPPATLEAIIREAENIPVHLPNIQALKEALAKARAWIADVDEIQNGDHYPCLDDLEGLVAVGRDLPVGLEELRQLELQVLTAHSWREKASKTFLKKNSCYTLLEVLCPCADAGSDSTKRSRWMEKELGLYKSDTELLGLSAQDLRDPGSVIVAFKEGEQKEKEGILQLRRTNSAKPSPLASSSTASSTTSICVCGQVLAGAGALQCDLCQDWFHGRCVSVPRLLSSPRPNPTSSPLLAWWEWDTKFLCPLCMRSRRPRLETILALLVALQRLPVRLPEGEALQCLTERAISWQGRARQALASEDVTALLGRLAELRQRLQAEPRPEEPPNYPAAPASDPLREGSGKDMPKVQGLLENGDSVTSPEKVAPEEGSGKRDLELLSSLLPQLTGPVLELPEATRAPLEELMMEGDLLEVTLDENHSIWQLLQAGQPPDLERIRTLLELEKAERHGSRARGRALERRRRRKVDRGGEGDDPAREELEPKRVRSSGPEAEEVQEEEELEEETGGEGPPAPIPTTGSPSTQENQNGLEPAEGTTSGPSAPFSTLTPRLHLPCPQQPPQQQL

[10] = system: KDM5D; assay: Demethylase assay on KDM5D immunoprecipitated from cells; type: biochemical
[11] = system: human fibroblasts; assay: qRT-PCR of reprogramming-associated genes in human fibroblasts; type: cell-based

## CC(C)c1c(-c2ccccc2)[nH]c2c(C#N)cnn2c1=O [CPI-455]
[1]
  induction of OCT4 expression in NCCIT-OCT4 reporter cell line: 3 fold

## Cc1ccc(-c2nc3ccc(C)cn3c2CC(=O)N(C)C)cc1 [zolpidem, reference compound]
[2]; micromolar concentrations
  inhibition of KDM4: inhibited
[3]; 10 μM, with OSKM
  iPSC-like colonies in fibroblasts resistant to OSKM-mediated reprogramming: appeared
[4]
  inhibition of LSD1 activity: could not be detected
[1]; 10 μM, 48 h
  induction in NCCIT-OCT4 reporter cells: ~2 fold
[5]
  protection of H3K4 methylation: protected
[6]
  maintenance of iPSCs: promoted the maintenance
[7]; 10 μM, 48 h
  induction in NCCIT-NANOG reporter cells: ~2 fold
[8]; micromolar concentrations
  inhibition of KDM5: inhibited

## Clc1ccc(N/N=C(\c2ccccc2)c2ccccn2)nc1 [JIB-04]
[1]
  induction of OCT4 expression in NCCIT-OCT4 reporter cell line: 5 fold

## Cc1ccc(-c2cn3cc(C)ccc3n2)cc1 [O4I3, 6-methyl-2-(p-tolyl)imidazo[1,2-a]pyridine]
[2]; read-out: KDM4 IC50, whole-cell nuclear extraction
  pIC50: 6.60
[9]
  fold less potent IC50 on KDM5C than on KDM5A: 40 fold
[10]
  fold less potent IC50 on KDM5D than on KDM5A: 20 fold
[3]; 50 nM added to OSKM, HF1 and HF2, compared with OSKM-only-treated fibroblasts
  increase of the number of TRA-1-60-positive colonies: 10–20 times
[3]; HFF-LTR7-EGFP and HF4, with OSKM
  iPSC-like colonies in fibroblasts resistant to OSKM-mediated reprogramming: appeared
[3]; with compound, from ∼0.01% without
  episome-based reprogramming efficiency: ~0.1%
[11]; human fibroblasts
  increase of CDH1 mRNA: about 100 fold
  induction of NANOG mRNA: approximately 10 fold
[11]; human fibroblasts, 50 nM
  increase of SOX2 mRNA: about 100 fold
  induction of OCT4 mRNA: approximately 10 fold
[11]; treated human fibroblasts
  CDH1 mRNA level versus hPSCs: approximately 10%
  NANOG mRNA level versus hPSCs: ~1%
  OCT4 mRNA level versus hPSCs: ~0.1%
  SOX2 mRNA level versus hPSCs: ~1%
[4]
  inhibition of LSD1 activity: could not be detected
[4]; even at a concentration of 100 μM
  inhibitory effect on LSD1: hardly detected
[1]; NCCIT-OCT4 reporter cells, low nanomolar doses, compared with untreated cells
  induction of OCT4: ~10 fold
[7]; NCCIT-NANOG reporter cells, low nanomolar doses, compared with untreated cells
  induction of NANOG: ~10 fold
[8]; read-out: KDM5 IC50, whole-cell nuclear extraction
  pIC50: 9.10

Reference: PMC6354736 (iScience, 2019)
